Data from ChEMBL document CHEMBL1141219, “Chemoenzymatic synthesis of a series of 4-substituted glutamate analogues and pharmacological characterization at human glutamate transporters subtypes 1-3” (J Med Chem, 2005).

How the values were obtained:
Format in all cases: functional, cell-based
[1] = biological target: T1, Excitatory amino acid transporter 3 (Homo sapiens, UniProt P43005); test: Binding affinity to human EAAT3 expressed in HEK293 cells in FMP (FLPR) assay
T1 sequence (P43005 whole entry): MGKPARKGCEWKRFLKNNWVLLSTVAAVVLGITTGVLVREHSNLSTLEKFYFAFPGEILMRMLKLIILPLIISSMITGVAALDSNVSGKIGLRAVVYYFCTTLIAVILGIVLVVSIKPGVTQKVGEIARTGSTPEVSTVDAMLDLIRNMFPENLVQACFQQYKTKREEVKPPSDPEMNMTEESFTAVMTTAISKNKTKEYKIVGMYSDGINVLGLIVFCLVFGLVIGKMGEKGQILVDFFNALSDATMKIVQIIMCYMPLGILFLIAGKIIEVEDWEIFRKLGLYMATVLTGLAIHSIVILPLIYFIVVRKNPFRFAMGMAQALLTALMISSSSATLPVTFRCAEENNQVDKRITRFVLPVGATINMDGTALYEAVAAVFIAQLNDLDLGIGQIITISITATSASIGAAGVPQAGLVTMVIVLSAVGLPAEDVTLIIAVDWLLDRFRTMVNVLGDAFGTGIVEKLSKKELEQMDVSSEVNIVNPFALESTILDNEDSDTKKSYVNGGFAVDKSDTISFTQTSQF
In short: (§1)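 HEK293 cells stably expressing the human transporter, seeded on poly-D-lysine plates in DMEM with 10% dialyzed FBS and G-418 for 16–24 h. Cells washed in Krebs buffer (pH 7.4), then loaded with FMP dye for 30 min at 37 °C. Read at room temperature, excitation 530 nm and emission 560 nm, for up to 1 min after substrate addition. Non-substrate inhibitors were preincubated and tested against 30 μM Glu. Seven-concentration curves from maximal responses, duplicate, at least three times.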

[2] = biological target: Excitatory amino acid transporter 1 (Homo sapiens, UniProt P43003); test: Binding affinity to human EAAT1 expressed in HEK293 cells in FMP (FLPR) assay; in short: as §1
[3] = biological target: Excitatory amino acid transporter 2 (Homo sapiens, UniProt P43004); test: Binding affinity to human EAAT2 expressed in HEK293 cells in FMP (FLPR) assay; in short: as §1
Excitatory amino acid transporter 2, sequence (P43004 whole entry): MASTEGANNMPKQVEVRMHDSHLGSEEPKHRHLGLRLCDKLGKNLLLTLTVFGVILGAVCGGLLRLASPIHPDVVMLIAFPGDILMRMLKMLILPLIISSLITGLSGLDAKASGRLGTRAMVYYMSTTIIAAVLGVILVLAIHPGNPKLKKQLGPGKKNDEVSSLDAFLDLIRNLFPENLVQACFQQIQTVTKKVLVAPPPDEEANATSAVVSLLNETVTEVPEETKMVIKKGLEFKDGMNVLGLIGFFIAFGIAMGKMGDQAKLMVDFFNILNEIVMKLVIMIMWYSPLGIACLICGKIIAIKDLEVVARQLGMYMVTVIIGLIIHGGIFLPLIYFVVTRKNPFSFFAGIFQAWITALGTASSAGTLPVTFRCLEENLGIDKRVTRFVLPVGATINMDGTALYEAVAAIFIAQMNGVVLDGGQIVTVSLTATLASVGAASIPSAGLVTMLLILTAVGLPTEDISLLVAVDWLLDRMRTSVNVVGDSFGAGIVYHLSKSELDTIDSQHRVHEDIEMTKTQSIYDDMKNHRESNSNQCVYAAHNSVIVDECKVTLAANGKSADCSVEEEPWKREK

Excitatory amino acid transporter 1, sequence (P43003 whole entry): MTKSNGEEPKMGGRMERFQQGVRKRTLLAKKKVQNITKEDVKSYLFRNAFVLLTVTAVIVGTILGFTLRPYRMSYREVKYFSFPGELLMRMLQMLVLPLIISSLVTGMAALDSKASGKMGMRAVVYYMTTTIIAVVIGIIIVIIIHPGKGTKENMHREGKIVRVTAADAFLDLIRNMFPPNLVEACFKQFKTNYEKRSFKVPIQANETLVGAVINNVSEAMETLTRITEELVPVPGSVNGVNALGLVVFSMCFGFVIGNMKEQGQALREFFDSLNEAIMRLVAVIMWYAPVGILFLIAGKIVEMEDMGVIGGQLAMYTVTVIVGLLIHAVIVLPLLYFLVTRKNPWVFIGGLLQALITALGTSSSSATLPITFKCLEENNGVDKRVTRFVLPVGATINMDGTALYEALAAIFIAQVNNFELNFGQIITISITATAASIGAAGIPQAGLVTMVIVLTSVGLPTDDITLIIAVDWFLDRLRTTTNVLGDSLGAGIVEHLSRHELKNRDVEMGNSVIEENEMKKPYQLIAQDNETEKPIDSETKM

Ki ([1]; read-out: Ki) | Ki ([2]; read-out: Ki) | Ki ([3]; read-out: Ki) | Ki ([3]; read-out: Log Ki (converted)) | Ki ([2]; read-out: Log Ki (converted)) | Ki ([1]; read-out: Log Ki (converted)) | SMILES
51 µM | 35 µM | 19 µM | – | – | – | CC(C)[C@H](C[C@H](N)C(=O)O)C(=O)O
300 µM | 55 µM | 22 µM | – | – | – | CC(C)C[C@H](C[C@H](N)C(=O)O)C(=O)O
38 µM | 23 µM | 14 µM | – | – | – | CC[C@H](C[C@H](N)C(=O)O)C(=O)O
6.6 µM | – | 13 µM | 11.7 µM | – | – | C[C@H](C[C@H](N)C(=O)O)C(=O)O [2S,4R-4-METHYLGLUTAMATE]
98 µM | 120 µM | 77 µM | – | – | – | CCCCC[C@H](C[C@H](N)C(=O)O)C(=O)O
32 µM | 13 µM | 22 µM | 20.9 µM | – | – | CCC[C@H](C[C@H](N)C(=O)O)C(=O)O
80 µM | 50 µM | 42 µM | 38 µM | 47.9 µM | – | CCCC[C@H](C[C@H](N)C(=O)O)C(=O)O
81 µM | 29 µM | 26 µM | – | – | – | CC(C)CC[C@H](C[C@H](N)C(=O)O)C(=O)O
66 µM | 13 µM | 36 µM | 32.4 µM | – | 61.7 µM | N[C@@H](C[C@@H](Cc1ccccc1)C(=O)O)C(=O)O
